Assay [1] can be described thus: Her2 expression decrease, cell viability multiplex – SKBR3 breast tumor cells, AlphaScreen, ATP viability, primary screen (AID 461).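 On Her2 level: lower value means less Her2 protein in the cells.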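 On viability: percent of carrier control wells set as 100% viability.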 The following applies: SKBR3 Her2 protein level, 18-24 h, measured here: SKBR3 viability, ATP luminescence, at 10 µM. For orientation: Alpha assays give light when donor and acceptor beads are brought close together.
The target in assay [2] is Receptor tyrosine-protein kinase erbB-2 (Homo sapiens) (UniProt P04626). The description is as above. To be noted: 18-24 h, at 10 µM, stronger effect = lower value.
The nature of assay [3]: reduced viability of SK-BR-3 breast cancer cells – cell-based, 24 h, human, pilot screen (AID 572;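 active means viability at or below 10% of carrier control in both of two separate runs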;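 further: compound exposure lasted between 18 and 24 h rather than exactly 24 h; 100% = carrier-treated control wells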). The following applies: SK-BR-3 viability, CellTiter-Glo luminescence, at 10 µM, stronger effect = lower value. A general note: Cellular ATP, detected with luciferase, serves as a proxy for viable cell number.
Assay [4] in a line: HUVEC growth inhibition – cell-based, human, primary screen (AID 575;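 active means viability at or below 30% in both replicate assays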;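 further: 100% = median of untreated cell wells with 0.1% DMSO on each plate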). The following applies: HUVEC proliferation, CellTiter-Glo luminescence, 72 h; at 10 µM; stronger effect = lower value. Summed up:
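Test system: primary human umbilical vein endothelial cells; medium: endothelial basal medium with 2% FBS plus growth supplements; dosing: 10 µM compound only; times: 72 h treatment at 37 °C; signal: CTG luminescence; read-out: % viability relative to median vehicle-well signal on each plate; control set: vehicle and MePR control wells; plate: 384-well, collagen-coated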

Assay [5] in a line: H69AR cell proliferation blockers – human, duplicate replicates, primary screen (AID 580;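 active means viability at or under a set limit in both replicates, limit being median viability minus 3 SD, cut at about 48% in these data, passing the limit was not always enough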;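 further: 100% = mean luminescence of untreated wells and 0% = no signal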). The following applies: H69AR lung tumor cells viability, ATP luminescence, 72 h; at 10 µM; stronger effect = lower value.
Assay [6] can be described thus: MRP1 drug-resistance reversers in H69AR cells – cell-based, doxorubicin co-treatment, pilot screen (AID 601;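 active means viability loss from added drug above about 55%, and viability with drug at most 40%, in both replicates, limit read from the data, passing the limit was not always enough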). To be noted: CellTiter-Glo, 72 h, at 10 µM; for differential viability (reversal): stronger effect = higher value.
A short description of assay [7]: yeast transport mutant growth inhibition pilot in 384-well plates, post-Golgi transport modulator project (AID 636; in the data active means inhibition above about 31%). The following applies: absorbance 615 nm, about 18 h, stronger effect = higher value.
A short description of assay [8]: growth suppression of yeast trafficking mutant, preliminary HTS, modulators of trafficking downstream of Golgi apparatus project, 1536-format plate, OD 615 nm (AID 637; in the data active means inhibition above about 30%). To be noted: yeast transport mutant growth, absorbance 615 nm, 18 h; stronger effect = higher value.
[9] abbreviates: H69AR cells + 2 uM doxorubicin, measured here: viability with 2 uM doxorubicin, stronger effect = lower value.
Where [10] appears, read: H69AR cells, compound alone cytotoxicity.

Active and inactive are the calls of the source.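 How the source made its calls, unless noted: active means Her2 level under about 52% in both replicate screens, with viability over 70% of control (limit read from the data); inconclusive means Her2 under the limit in one screen only, or viability under 70%; inactive means Her2 level above the set limit.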

The viability is a read-out of living cells in per cent, often relative to untreated cells. The inhibition is the drop in the measured response relative to a control, in per cent.

Chain of Receptor tyrosine-protein kinase erbB-2 (Homo sapiens) (P04626 whole entry, looked up): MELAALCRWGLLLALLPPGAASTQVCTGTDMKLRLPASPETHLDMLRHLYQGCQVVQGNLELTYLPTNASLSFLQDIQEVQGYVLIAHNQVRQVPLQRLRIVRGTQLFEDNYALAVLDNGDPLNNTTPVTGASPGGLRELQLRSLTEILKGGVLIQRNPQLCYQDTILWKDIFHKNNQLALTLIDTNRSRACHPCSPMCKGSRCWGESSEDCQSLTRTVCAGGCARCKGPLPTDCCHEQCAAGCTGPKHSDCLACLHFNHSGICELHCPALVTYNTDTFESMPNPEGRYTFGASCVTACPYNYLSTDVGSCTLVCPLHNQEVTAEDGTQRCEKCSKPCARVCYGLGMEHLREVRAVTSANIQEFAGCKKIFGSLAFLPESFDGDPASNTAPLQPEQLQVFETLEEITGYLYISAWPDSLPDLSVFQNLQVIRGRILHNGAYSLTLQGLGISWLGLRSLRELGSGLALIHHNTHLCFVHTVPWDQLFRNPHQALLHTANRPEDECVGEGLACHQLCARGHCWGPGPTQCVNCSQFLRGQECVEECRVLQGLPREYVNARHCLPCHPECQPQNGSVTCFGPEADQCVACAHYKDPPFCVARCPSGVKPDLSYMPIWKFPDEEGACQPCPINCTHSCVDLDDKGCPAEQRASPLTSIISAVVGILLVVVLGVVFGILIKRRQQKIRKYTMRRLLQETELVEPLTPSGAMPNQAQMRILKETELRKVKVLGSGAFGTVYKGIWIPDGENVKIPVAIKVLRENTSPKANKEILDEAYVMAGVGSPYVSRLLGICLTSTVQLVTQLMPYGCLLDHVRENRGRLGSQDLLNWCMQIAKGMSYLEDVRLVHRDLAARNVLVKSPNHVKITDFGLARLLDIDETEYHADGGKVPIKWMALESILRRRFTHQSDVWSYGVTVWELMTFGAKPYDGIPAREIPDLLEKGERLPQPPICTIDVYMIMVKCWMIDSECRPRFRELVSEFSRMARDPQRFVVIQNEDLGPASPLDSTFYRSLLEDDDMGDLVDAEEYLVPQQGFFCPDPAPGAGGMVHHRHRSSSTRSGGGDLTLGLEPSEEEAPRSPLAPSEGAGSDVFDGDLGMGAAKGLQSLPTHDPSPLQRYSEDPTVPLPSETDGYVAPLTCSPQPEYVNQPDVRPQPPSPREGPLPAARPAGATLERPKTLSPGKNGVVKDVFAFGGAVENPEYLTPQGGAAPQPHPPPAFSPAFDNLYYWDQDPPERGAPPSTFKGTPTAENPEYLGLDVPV

For `CCC1CCCCN1S(=O)(=O)c1ccc(C(=O)Nc2nnc(-c3cccs3)o2)cc1` (stereo not given), the viability in assay [1] was 79.5%; in assay [3] it was 79.5% (inactive); in assay [4], 3.2% (active); in assay [5] it was 16.7% (active); in assay [6] (setting [9]), 44.9%; in assay [6] (setting [10]), 16.7%. In addition, the Her2 level in assay [2] was 91.5% (inactive). Besides, the differential viability (reversal) in assay [6] (H69AR cells + 2 uM doxorubicin) is -28.1% (inactive). The inhibition in assay [7] was -8.68% (inactive); in assay [8], 9.64% (inactive).

As for `CCC(Sc1nc2sc(C(=O)OC)c(C)c2c(=O)n1N)C(=O)NCC1CCCO1` (stereo not given), the viability was 102% in assay [1]; 102% (inactive) in assay [3]; 94.2% (inactive) in assay [4]; 82.2% (inactive) in assay [5]; 87.7% in assay [6] (setting [9]); 82.2% in assay [6] (setting [10]). The Her2 level in assay [2] was 88% (inactive). Besides, the differential viability (reversal) in assay [6] (H69AR cells + 2 uM doxorubicin) was -5.51% (inactive). Moreover, the inhibition in assay [7] is -6.49% (inactive); in assay [8], -1.27% (inactive).

Turning to `CCOc1ccccc1NC(=O)N1CCCC1C(=O)Nc1nnc(CC)s1` (stereo not given), the viability in assay [1] was 94%; in assay [3] it was 94% (inactive); in assay [4] it was 89.7% (inactive); in assay [5] it was 109% (inactive); in assay [6] (setting [9]), 88.8%; in assay [6] (setting [10]) it was 109%. Also, the Her2 level in assay [2] is 88% (inactive). For the same compound, the differential viability (reversal) in assay [6] (H69AR cells + 2 uM doxorubicin) was 20% (inactive). Further, the inhibition was -5.95% (inactive) in assay [7] and -0.83% (inactive) in assay [8].

`CCOC(=O)C(C)n1cnc2c(nnn2Cc2ccc(C)cc2)c1=O` (stereo not given): the viability in assay [1] was 116%; in assay [3], 116% (inactive); in assay [4] it was 104% (inactive); in assay [5], 91.9% (inactive); in assay [6] (setting [9]), 88.7%; in assay [6] (setting [10]), 91.9%. In addition, in assay [2], the Her2 level is 95.5% (inactive). Also, the differential viability (reversal) in assay [6] (H69AR cells + 2 uM doxorubicin) was 3.18% (inactive). For the same compound, the figures for the inhibition in assay [7] and in assay [8] were -9.73% (inactive) and 1.9% (inactive), respectively.

Regarding `Cc1cc(NCCN2CCCCC2)n2c(nc3ccccc32)c1C#N`, the viability in assay [1] was 87.5%; in assay [3] it was 87.5% (inactive); in assay [4], 96.2% (inactive); in assay [5], 85.1% (inactive); in assay [6] (setting [9]) it was 92.6%; in assay [6] (setting [10]), 85.1%. The Her2 level in assay [2] is 65.5% (inactive). Further, in assay [6] (H69AR cells + 2 uM doxorubicin), the differential viability (reversal) was -7.47% (inactive). The inhibition in assay [7] is -5.6% (inactive); in assay [8], 4.1% (inactive).

As to `O=C(O)CC1SC(=Nc2cccc(C(F)(F)F)c2)NC1=O` (stereo not given), the viability in assay [1] was 111%; in assay [3], 111% (inactive); in assay [4], 104% (inactive); in assay [5], 103% (inactive); in assay [6] (setting [9]) it was 93.2%; in assay [6] (setting [10]), 103%. Also, in assay [2], the Her2 level was 94.5% (inactive). The differential viability (reversal) in assay [6] (H69AR cells + 2 uM doxorubicin) was 9.34% (inactive). The inhibition in assay [7] was -1.45% (inactive); in assay [8] it was 1.29% (inactive).

For the compound `CCCc1nnc(SCC(=O)N2CCOCC2)n1Cc1ccco1`, the viability in assay [1] was 126%; in assay [3] it was 126% (inactive); in assay [4], 109% (inactive); in assay [5] it was 96.9% (inactive); in assay [6] (setting [9]), 81.6%; in assay [6] (setting [10]), 96.9%. Besides, the Her2 level in assay [2] was 87.5% (inactive). Moreover, the differential viability (reversal) in assay [6] (H69AR cells + 2 uM doxorubicin) is 15.3% (inactive). The inhibition is -4.67% (inactive) in assay [7] and -6.39% (inactive) in assay [8].

Regarding `CCOC(=O)CCCn1nc(C)n2c(cc3sccc32)c1=O`, the viability is 87.5% in assay [1]; 87.5% (inactive) in assay [3]; 91.8% (inactive) in assay [4]; 102% (inactive) in assay [5]; 81% in assay [6] (setting [9]); 102% in assay [6] (setting [10]). In addition, the Her2 level in assay [2] was 94.5% (inactive). Besides, the differential viability (reversal) in assay [6] (H69AR cells + 2 uM doxorubicin) is 20.7% (inactive). The inhibition is -5.07% (inactive) in assay [7] and -3.77% (inactive) in assay [8].

Consider `CCN1C(=O)N(CC)C2C1N(C(C)=O)C(=O)N2C(C)=O` (stereo not given), for which the viability was 107% in assay [1]; 107% (inactive) in assay [3]; 104% (inactive) in assay [4]; 94.8% (inactive) in assay [5]; 83% in assay [6] (setting [9]); 94.8% in assay [6] (setting [10]). The Her2 level in assay [2] was 102% (inactive). In assay [6] (H69AR cells + 2 uM doxorubicin), the differential viability (reversal) is 11.9% (inactive). For the same compound, the figures for the inhibition in assay [7] and in assay [8] were -5.66% (inactive) and -2.18% (inactive), respectively.

`CCOC(=O)N1CCC2(O)CCCCC2C1c1ccc(F)cc1` (stereo not given): the viability was 102% in assay [1]; 102% (inactive) in assay [3]; 91.3% (inactive) in assay [4]; 96.8% (inactive) in assay [5]; 88.5% in assay [6] (setting [9]); 96.8% in assay [6] (setting [10]). Moreover, the Her2 level in assay [2] is 125% (inactive). The differential viability (reversal) in assay [6] (H69AR cells + 2 uM doxorubicin) is 8.28% (inactive). The inhibition was -3.33% (inactive) in assay [7] and 30.8% (active) in assay [8].

For the compound `COc1ccc2nc(SCC(=O)NC(C)C)[nH]c2c1`, the viability in assay [1] was 104%; in assay [3], 104% (inactive); in assay [4] it was 102% (inactive); in assay [5], 96.4% (inactive); in assay [6] (setting [9]), 91.4%; in assay [6] (setting [10]) it was 96.4%. Also, the Her2 level in assay [2] is 106% (inactive). Also, the differential viability (reversal) in assay [6] (H69AR cells + 2 uM doxorubicin) is 4.97% (inactive). In addition, the inhibition is 3.25% (inactive) in assay [7] and -10.8% (inactive) in assay [8].

For the compound `CCCn1c(N2CCN(CC(=O)Nc3ccc4c(c3)OCCO4)CC2)nc2ccccc21`, the viability was 88.5% in assay [1]; 88.5% (inactive) in assay [3]; 87.4% (inactive) in assay [4]; 88.9% (inactive) in assay [5]; 88.3% in assay [6] (setting [9]); 88.9% in assay [6] (setting [10]). Moreover, the Her2 level in assay [2] is 96% (inactive). For the same compound, in assay [6] (H69AR cells + 2 uM doxorubicin), the differential viability (reversal) was 0.63% (inactive). The inhibition is -6.18% (inactive) in assay [7] and 4.59% (inactive) in assay [8].

Take `CCOCCCn1c(=S)[nH]c2cc3c(cc2c1=O)OCO3`: the viability in assay [1] is 99%; in assay [3], 99% (inactive); in assay [4], 96.3% (inactive); in assay [5], 97.6% (inactive); in assay [6] (setting [9]) it was 93.4%; in assay [6] (setting [10]), 97.6%. For the same compound, the Her2 level in assay [2] is 102% (inactive). Besides, in assay [6] (H69AR cells + 2 uM doxorubicin), the differential viability (reversal) was 4.13% (inactive). Besides, the inhibition in assay [7] was -3.38% (inactive); in assay [8] it was -2.79% (inactive).

In the case of `O=S(=O)(c1cc(Cl)ccc1Br)N1CCOCC1`, the viability in assay [1] is 95.5%; in assay [3], 95.5% (inactive); in assay [4], 103% (inactive); in assay [5] it was 91% (inactive); in assay [6] (setting [9]) it was 90.4%; in assay [6] (setting [10]), 91%. In addition, in assay [2], the Her2 level was 108% (inactive). In addition, the differential viability (reversal) in assay [6] (H69AR cells + 2 uM doxorubicin) was 0.56% (inactive). Further, the inhibition is -2.99% (inactive) in assay [7] and -0.17% (inactive) in assay [8].

Take `CCC(C)NC(=O)CC1Oc2ccc(C)cc2NC1=O` (stereo not given): the viability in assay [1] is 105%; in assay [3], 105% (inactive); in assay [4] it was 90.3% (inactive); in assay [5] it was 91.7% (inactive); in assay [6] (setting [9]), 94.2%; in assay [6] (setting [10]), 91.7%. Also, the Her2 level in assay [2] was 99% (inactive). For the same compound, the differential viability (reversal) in assay [6] (H69AR cells + 2 uM doxorubicin) is -2.57% (inactive). For the same compound, the inhibition in assay [7] is 0.13% (inactive); in assay [8], -3.28% (inactive).

For the compound `COc1ccccc1NC(=O)CSC1CC(=O)N(c2ccc3c(c2)OCO3)C1=O` (stereo not given), the viability in assay [1] was 98%; in assay [3], 98% (inactive); in assay [4] it was 96.5% (inactive); in assay [5], 99.4% (inactive); in assay [6] (setting [9]), 98.4%; in assay [6] (setting [10]), 99.4%. For the same compound, the Her2 level in assay [2] was 82.5% (inactive). Further, the differential viability (reversal) in assay [6] (H69AR cells + 2 uM doxorubicin) is 0.975% (inactive). Besides, the inhibition in assay [7] was -4.53% (inactive); in assay [8], 0.16% (inactive).
